Assay outcomes deposited in PubChem by several laboratories.
The sample as a whole holds a higher share of hits than the screen did.
ROMK primary = human ROMK K+ channel modulation, primary screen; 130,000 compounds, 2% hits; B-score at 10 µM; Tet-inducible ROMK, thallium flux fluorescence; actives lie on both sides; P48048; AID 1918;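 active = signal ratio slope over the read window, or its plate-corrected B-score, at least 3 SD from the plate mean, either direction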;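 also: B-score of the F/F0 ratio slope over 7 to 12 s after thallium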
Target sequence (P48048 whole entry, looked up): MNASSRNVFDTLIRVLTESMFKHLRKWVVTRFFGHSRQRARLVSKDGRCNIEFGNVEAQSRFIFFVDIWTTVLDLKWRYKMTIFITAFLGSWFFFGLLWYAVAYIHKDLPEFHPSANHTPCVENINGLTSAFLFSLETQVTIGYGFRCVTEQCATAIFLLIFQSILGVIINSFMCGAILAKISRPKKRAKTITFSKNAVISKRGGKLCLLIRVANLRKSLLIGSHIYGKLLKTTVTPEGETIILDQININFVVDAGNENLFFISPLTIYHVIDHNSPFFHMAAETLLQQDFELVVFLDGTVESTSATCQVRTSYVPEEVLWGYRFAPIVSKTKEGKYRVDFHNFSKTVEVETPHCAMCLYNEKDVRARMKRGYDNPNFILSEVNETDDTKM
Calb biofilm kill = mixture kills Candida albicans biofilm cells; 120,000 compounds, 0.02% hits; inhibition, % at 7.6 µM; C. albicans biofilm persisters + clotrimazole, fluorescence viability; primary screen in compound mixtures of four per well;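 also: compounds exposed to preformed 24 h biofilms for 48 h; 0% = untreated biofilm control and 100% = clotrimazole plus chlorhexidine kill blank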
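Test system: C. albicans CAF4-2 wild-type biofilms; buffer or medium: RPMI/MOPS medium, pH 7.0; schedule: 24 h biofilm formation, then 48 h compound exposure, 37 °C; detection: Alamar Blue fluorescence; measure: percent inhibition of biofilm viability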
ROMK retest = retested hit modulating human ROMK potassium channel. normalized thallium flux (F/F0 slope) at 10 µM. shares compounds with ROMK primary. ROMK thallium flux, fluorescence ratio; active compounds read low. 3,000 compounds, 54% hits;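 active = Flux at 10 µM at least 3 SD below or above vehicle control mean in one or both replicates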
* = called active by the depositor; ? = inconclusive; · = no result shown.

SMILES	ROMK primary	Calb biofilm kill	ROMK retest
CCc1cccc(C)c1NC(=S)N(CCOC)C(C)c1ccco1 (configuration not stated)	·	26.1	·
O=C(c1ccc([N+](=O)[O-])cc1)N(Cc1ccc(Br)cc1)N1C(=O)CCCC1=O	-7.31*	·	0.0366*
CC(=O)NC12CC3CC(C1)CC(C(=O)OCC(=O)NC(=O)c1cccn1C)(C3)C2	-0.344	·	·
COc1ccc(NC(=O)Nc2ccc(F)cc2)c(C)c1	-2.07*	-1.2	0.0754
CC1CCC(C(C)C)C(OC(=O)C[n+]2cc(-c3ccc(Cl)cc3)n3c2CCC3)C1 (configuration not stated)	-6.59*	13.9	0.0473*
Cc1cccn2c(=O)c3cc(C(=O)NCCN4CCOCC4)c(=N)n(CCc4ccccc4)c3nc12	-2.84*	·	0.0625*
COc1ccc(OC)c(NC(=O)CSc2ncnc3c2cnn3-c2ccccc2Cl)c1	-3.16*	9.3	0.0601*
O=C(/C=C/c1ccccc1[N+](=O)[O-])c1ccccc1Br	-6.07*	12.1	0.0485*
O=C(O)C(Cc1cn[nH]n1)=NO	·	3.2	·
CCN(CC)S(=O)(=O)c1ccc(N2CCOCC2)c(NC(=O)c2ccccc2)c1	0.957	15.4	·
COc1cccc(OC)c1CN1CCCC(C(=O)c2ccccc2SC)C1 (configuration not stated)	-2.38	11.2	·
CC(=O)c1cc(CN2CCN(C(C)C)C(CCO)C2)cs1 (configuration not stated)	0.903	-11.2	·
COc1ccc(C(=O)N/N=C/C2CC=CCC2)cc1OC (configuration not stated)	·	-1.3	·
COc1ccc(-c2csc(-c3[nH]cnc3N)n2)cc1	-1.06	13.2	·
CCOc1ccc(C2C(C(=O)c3ccc(C)o3)=C(O)C(=O)N2CCN2CCOCC2)cc1OC (configuration not stated)	1.8*	·	0.0799
CCOc1ccc2nc(NCCNC(=O)CC)c(C#N)cc2c1	-3.25	·	·
CC1CCCN(C(=O)COC(=O)c2n[nH]c3ccccc23)C1 (configuration not stated)	-0.566	·	·
OC(CNC1CCCC1)COc1ccc(-c2ccccc2)cc1 (configuration not stated)	-3.41	14.1	·
Cc1ccc(C)c(-c2csc(N)c2C(=O)OC(C)C)c1	2.7*	·	0.0781
O=C(CSc1nnc(-c2ccco2)o1)c1ccccc1	·	·	0.0736
CCn1c(/C=C/N(C(C)=O)c2ccccc2)[n+](CCCS(=O)(=O)[O-])c2cc(Cl)c(Cl)cc21	0.609	17.2	·
CCCC(C(=O)NC1CCCC1)N(Cc1cccs1)C(=O)c1snc(C(N)=O)c1N (configuration not stated)	·	·	0.0748
CN1CCc2nc3ccc(Cl)cc3c(-c3ccccc3Cl)c2C1	·	15.7	·
COc1ccc(Cl)cc1NC(=S)N1CCN(c2ncccn2)CC1	-0.0504	4.2	·
CCC1(C)OC(=O)NN(c2ccc(C)cc2)C1(C)O (configuration not stated)	·	7.3	·
SMILES	ROMK primary	Calb biofilm kill	ROMK retest
Cn1c(=O)c2c(nc(N3CCN(c4ccccn4)CC3)n2Cc2ccccc2Cl)n(C)c1=O	1.04	·	·
CC1(C)CC(=O)C2=C(C1)OC(N)=C(C#N)C2C#Cc1ccccc1 (configuration not stated)	-0.309	·	·
N#C/C(=C\c1ccc(OCc2cccc(C(=O)O)c2)cc1)C(=O)NCc1ccco1	·	13.1	0.0385*
CC1=C/C(=C\C=C(C#N)C#N)N(C)c2ccccc21	-3.99*	14.0	0.0414*
Cc1[nH]c(=S)c(C#N)c(-c2ccco2)c1C(=O)N(C)C	0.0953	9.6	·
Cc1ccc2cc(C#N)c(NCCNC(=S)NCCCN(C)C)nc2c1C	-3.13*	12.7	0.0572*
CCCCCc1ccc(-c2ccc(=O)[nH]n2)cc1	-0.311	·	0.0716
COc1cc(C(=O)c2c(C)c(CCC#N)n3ccccc23)cc(OC)c1OC	-0.261	17.0	·
CC(C)(C)OC(=O)NCc1n[nH]c(=S)n1C1CC1	0.281	25.9	·
CC(=O)c1ccc(OC(C)C)c(Cc2c(O)nc(N)[nH]c2=O)c1	-0.296	18.6	·
CCn1nc(C(=O)OCc2cccc(S(=O)(=O)N(C)C)c2)c2ccccc2c1=O	·	17.6	?
COc1ccc(-c2cn3c(C)c(C(=O)Nc4cccc(NC(C)=O)c4)sc3n2)cc1	-0.0088	·	·
CCCCCCCCNC(=S)NCCN1CCCCC1	-2.59*	11.3	0.0482*
Cc1ccccc1C1c2[nH]c3ccccc3c2CCN1Cc1cccn1-c1ncccn1 (configuration not stated)	·	35.0	·
c1ccc(Cn2c(-c3cncs3)nc3ccccc32)cc1	-2.49*	·	0.06*
CC(=O)NCC(=O)OCC(=O)Nc1ccc(C(C)=O)cc1	0.124	·	·
